{"data": "Published values from different studies", "note": "Compare with care: the assays were run in different laboratories."}
{"SMILES": "CN1CCN(C(=O)CN[C@@H]2C[C@H]2c2ccc(OCc3ccccc3)cc2)CC1", "host": "mouse", "matrix": "plasma", "route": "intraperitoneal", "dose": "10 mg/kg", "Tmax": "4.8 min"}
{"SMILES": "CC=Cc1ccc(O)c(OC)c1", "host": "mouse", "matrix": "brain", "route": "intranasal", "dose": "100 mg/kg", "Tmax": "5 min"}
{"SMILES": "COc1nc(-c2cc(C)c(N[C@@H](C)c3c(F)cc(F)cc3F)nn2)ccc1-n1cnc(C)c1", "host": "male CD-1 mouse", "matrix": "plasma", "route": "intravenous", "dose": "1 mg/kg", "setting": "single dose", "Tmax": "4.98 min"}
{"SMILES": "c1ccc(-c2nc(N3CCC(c4ccccn4)C3)c3ccccc3n2)nc1 (centres unmarked)", "host": "female BALB/c mouse", "matrix": "plasma", "route": "oral", "dose": "50 mg/kg", "Tmax": "78 min"}
{"SMILES": "COc1ccc(C(O)COc2ccc(-c3csc(-c4ccc(OCC(O)c5ccc(OC)c(OC)c5)cc4)n3)cc2)cc1OC (centres unmarked)", "host": "C57BL/6 mouse", "matrix": "plasma", "route": "oral", "dose": "10 mg/kg", "Tmax": "60 min"}
{"SMILES": "CCc1cc(C(=O)NC)c2nccc(N3CCc4c(cc(Cn5ccnc5)cc4-c4cn(C)nc4C(F)(F)F)C3=O)c2c1", "host": "male CD-1 mouse", "matrix": "plasma", "route": "oral", "dose": "50 mg/kg", "Tmax": "48 min"}
{"SMILES": "CCc1ccc(Cc2cc([C@@H]3O[C@H](CO)[C@@H](O)[C@H](O)[C@H]3O)cc3c2CCC3)cc1", "host": "male C57BL/6 mouse", "matrix": "plasma", "route": "oral", "dose": "1 mg/kg", "Tmax": "30 min"}
{"SMILES": "C=CC(=O)N1CC2CC(n3nc(-c4ccc(C(=O)Nc5ccccn5)cc4)c4c(N)ncnc43)CC2C1 (centres unmarked)", "host": "SCID mouse", "matrix": "plasma", "route": "oral", "dose": "1 mg/kg", "Tmax": "15 min"}
{"SMILES": "OC[C@H]1O[C@@H](c2ccc(Cl)c(Cc3ccc(O[C@H]4CCOC4)cc3)c2)[C@H](O)[C@@H](O)[C@@H]1O", "host": "CD-1 mouse", "matrix": "plasma", "route": "oral", "dose": "10 mg/kg", "Tmax": "15 min"}
{"SMILES": "CSc1cc(Oc2ccnc3[nH]c(=O)cnc23)ccc1NC(=O)Nc1cc(C(C)(C)C)nn1-c1ccccc1", "host": "BALB/c mouse", "matrix": "plasma", "route": "oral", "dose": "10 mg/kg", "Tmax": "180 min"}
{"SMILES": "NC[C@@H]1O[C@H](O[C@H]2[C@@H](O)[C@H](O[C@@H]3[C@@H](O)[C@H](N)C[C@H](N)[C@H]3O[C@H]3O[C@H](CO)[C@@H](O)[C@H](O)[C@H]3N)O[C@@H]2CO)[C@H](N)[C@@H](O)[C@@H]1O", "host": "male BALB/c mouse", "matrix": "plasma", "route": "oral", "dose": "500 mg/kg", "Tmax": "60 min"}
{"SMILES": "CC(C)(C)c1ccc(O)c(CN(Cc2cc(C(C)(C)C)ccc2O)C2CCC(NC(N)=O)CC2)c1 (centres unmarked)", "host": "male C57BL/6 mouse", "matrix": "plasma", "route": "intraperitoneal", "dose": "25 mg/kg", "setting": "single dose", "Tmax": "15 min"}
{"SMILES": "COc1ccc2nccc(N3CCc4c(cc(Cn5ccnc5)cc4-c4cn(C)nc4C(F)(F)F)C3=O)c2c1", "host": "male CD-1 mouse", "matrix": "plasma", "route": "oral", "dose": "10 mg/kg", "Tmax": "42 min"}
{"SMILES": "COc1cc(/C=C/C(=O)CC(=O)/C=C/c2ccc(O)c(OC)c2)ccc1O", "technique": "HPLC", "host": "Swiss mouse", "matrix": "plasma", "route": "oral", "dose": "2 g/kg", "Tmax": "120 min"}
{"SMILES": "CNC(=O)[C@H](Cc1c[nH]cn1)NC(=O)CN(CCCc1ccccc1)CC(=O)O", "host": "male C57BL/6 mouse", "matrix": "plasma", "route": "intraperitoneal", "dose": "30 mg/kg", "Tmax": "10 min"}
{"SMILES": "Cc1cc(NC(=O)c2cccc3cc(-c4cccc5[nH]nc(N)c45)ccc23)ccc1F", "host": "male CD-1 mouse", "matrix": "plasma", "route": "oral", "dose": "10 mg/kg", "Tmax": "60 min"}
{"SMILES": "COc1ccc(C[C@@H](C(=O)NO)n2cc(CNS(=O)(=O)c3ccc(-c4ccccc4)s3)nn2)cc1", "host": "female CD-1 mouse", "matrix": "plasma", "route": "intraperitoneal", "dose": "50 mg/kg", "Tmax": "20 min"}
